MT stabilizer: stabilizes microtubules in HeLa cells | 200,000 tested, 0.83% active | HeLa tubulin immunostaining HCS, 24 h; share of cells brighter than vehicle mean+2SD | AID 2205 | % tubulin-high responders, % at 10 µM;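 active = plate Z-score above 3 for both tubulin-high and condensed-nucleus cell shares, with cell loss under 80%, at 10 µM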;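 also: anti alpha tubulin signal scored within the nucleus-defined area of each cell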
APP transl inh: APP translation inhibition. SH-SY5Y APP 5'UTR-luciferase reporter, luminescence. inhibition, % at 2 µM. 190,000 tested, 0.82% active;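 active = inhibition above a set limit, derived from the sample mean plus 3 SD, cut at about 45% in these data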
Lmaj promast: inhibitors of Leishmania major promastigote growth; Leishmania major promastigotes, resazurin fluorescence viability; AID 1063; 200,000 tested, 9% active; inhibition, % at 10 µM; in the data active = inhibition above about 50%;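 also: promastigotes grown with compound for 44 hours at 28 °C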
Ba/F3 V617F tox: loss of viability in JAK2V617F-driven Ba/F3 cells; 220,000 tested, 1.1% active; inhibition, % at 5.6 µM; Ba/F3 EpoR-JAK2V617F viability, ATP luminescence; AID 1446;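 active = inhibition above the campaign mean plus 3 SD over all tested compounds, cut at about 24% in these data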;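 also: cytokine-independent growth of Ba/F3 cells driven by EpoR plus mutant JAK2; 0% = DMSO-treated cells and 100% = JAK inhibitor I control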
BaF3 parental: reduces parental Ba/F3 cell viability, JAK2V617F counter-screen. CellTiter-Glo ATP luminescence. inhibition, % at 5.6 µM. 220,000 tested, 1.1% active. AID 1486;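 active = inhibition above a per-campaign cutoff, the mean inhibition of all tested compounds plus 3 SD, cut at about 27% in these data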;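 also: 0% = DMSO wells and 100% = JAK Inhibitor I control wells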
b-catenin transl: modulators of beta-catenin nuclear translocation; nuclear translocation activity, % at 5 µM; HeLa beta-catenin nuclear translocation, immunofluorescence imaging; AID 1665; 190,000 tested, 0.3% active;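 active = nuclear translocation activity above 50% at 5 µM, with a well cell count of 50 or more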;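 also: per-cell ratio of nuclear to cytoplasmic median beta-catenin stain intensity; plate controls were DMSO negative control for no effect and GSK-3 inhibitor IX positive control for full effect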
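Test system: human HeLa cell line; Doses: 5 µM primary, 0.02–20 µM confirmation; Incubation: 24 h compound exposure, 37°C; Detection: beta-catenin immunofluorescence imaging with DAPI; Read-out: beta-catenin nuclear/cytoplasmic ratio, % activation.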
* = called active by the depositor; . = no result shown. The list is not random: actives were taken first. Their share in the collection is about 9.6%.

SMILES	MT stabilizer	APP transl inh	Lmaj promast	Ba/F3 V617F tox	BaF3 parental	b-catenin transl
Cc1cc(C)c(NC(=S)NCCCSC2CCCCC2)c(C)c1	3	-21	57*	5	4	-1
CCc1n(CC(O)COCC2CC=CCC2)c2ccccc2[n+]1C (stereo not drawn)	1	-2	-1	26*	35*	-1
O=C(CCl)N1c2ccccc2OCC1c1ccccc1 (stereo not drawn)	5	13	57*	-2	4	1
CCOc1c(OC)cccc1C1CC(=O)Nc2cc3c(cc21)OCCO3 (stereo not drawn)	22*	2	-3	0	5	7
COC(=O)c1cccc(NC(=O)/C=C/c2cccc([N+](=O)[O-])c2)c1	3	-20	4	-6	-2	-1
Cc1ccc(C(=O)NC(=C(Cl)Cl)S(=O)(=O)c2ccc(C)cc2)cc1	4	7	62*	-2	2	1
CCN1CCN(CC(O)COc2ccc(C(C)=O)cc2)CC1 (stereo not drawn)	8	13	8	4	8	.
Cc1ccc(C2CC(c3cccs3)=NN2C(=O)CSc2nc3ccccc3o2)cc1 (stereo not drawn)	2	10	29	-1	7	3
Cc1ccc(-c2nc(CSc3nc4ccccc4c(=O)n3C)cs2)cc1	1	-17	76*	0	7	.
CCCn1c(NCc2ccccc2NS(=O)(=O)c2ccc(C)cc2)nc2ccccc21	21*	1	96*	-4	2	-3
CCc1cccc(C)c1NC(=S)N(CCOC)C(C)c1ccco1 (stereo not drawn)	.	.	.	0	2	1
COCC(=O)Nc1ccccc1Br	2	15	54*	-1	3	.
COc1ccc(NC(=O)c2ccc3c(c2)NC(=O)CS3)cc1S(=O)(=O)Nc1ccc(Br)cc1	10	6	16	1	5	40
CCC(=O)Nc1cccc(C(=O)/C=C/c2cccs2)c1	7	-46	41	6	12	0
CCCN(CCC)CCCNC(=O)CN1C(=O)CSc2ccc(S(=O)(=O)N3CCOCC3)cc21	3	4	-2	4	4	.
Cc1cc(C)n(CC(=O)N2c3ccccc3Sc3ccccc32)n1	3	6	61*	-4	1	0
CCc1ccc(OCCOCC(O)CN2CCN(Cc3ccc(Cl)cc3)CC2)cc1 (stereo not drawn)	3	4	96*	-1	4	2
Cc1ccc(S(=O)(=O)N2CCC(=O)N(C(COCc3cccc(C(F)(F)F)c3)Cc3ccccc3)CC2)cc1 (stereo not drawn)	4	3	0	-1	4	.
Cc1cc(/C=N/n2cnnc2)c(C)n1-c1ccc(OCc2ccc(Cl)cc2Cl)cc1	2	51*	98*	0	5	.
COc1cc(/C=C/C(=O)N2CCN(C)CC2)cc(S(=O)(=O)N2CCc3ccccc32)c1OC	.	.	.	-2	-2	1
Cc1cccc2c(=O)cc(C)n(Cc3ccccc3)c12	4	2	59*	0	6	.
c1ccc(Nc2nc(N3CCNCC3)nc(N3CCOCC3)n2)cc1	5	14	3	-3	1	0
C=CCN1C(=NC(=O)CC)SC2CS(=O)(=O)CC21 (stereo not drawn)	2	-8	-6	1	5	1
O=C(Nc1cccc(Cl)c1)c1ccc(NCCCN2CCOCC2)c([N+](=O)[O-])c1	2	13	99*	1	7	-1
Cc1cccc(N2CCN(C(=O)c3ccc4ncsc4c3)CC2)c1C	43*	80*	61*	60*	54*	150*
SMILES	MT stabilizer	APP transl inh	Lmaj promast	Ba/F3 V617F tox	BaF3 parental	b-catenin transl
O=C(O)c1cc2c([nH]c1=O)CCCC2	3	-14	9	0	4	.
CC(C)(C)NC(=O)C(c1cccs1)N(CC1CCCO1)C(=O)c1ccc(-c2ccccc2)[nH]1 (stereo not drawn)	2	-16	43	1	3	0
Cn1cccc1/C=C1\SC(=S)N(NC(=O)c2cccc(Cl)c2)C1=O	3	11	-9	-1	6	0
COc1ccc2nc(SCC(=O)N3CC(=O)Nc4ccccc43)c(C#N)cc2c1	27*	60*	30	0	3	.
COc1ccccc1NS(=O)(=O)c1cc(NC(=O)C2CC2)ccc1N1CCOCC1	5	-22	88*	5	10	-5
CC(OC(=O)c1ccccc1Nc1ccc(SC(F)F)cc1)C(N)=O (stereo not drawn)	2	8	55*	5	12	.
Cc1cc(OCC(O)CN2CCN(CCO)CC2)ccc1C(C)C (stereo not drawn)	3	9	89*	-1	4	-1
COc1ccc(/C=N/Nc2nccnc2Cl)c(OC)c1	2	-26	-3	-2	0	0
Cc1nn(C)c(Cl)c1C(=O)NCC(=O)Nc1ccc(C(C)C)cc1	8	-10	-5	0	2	-1
CCN(CC)c1nc(-c2cccc(OC)c2O)nc2ccccc12	4	52*	7	-2	4	0
COc1ccc(C2CC(c3cccs3)=NN2C(=S)Nc2ccccc2)cc1OC (stereo not drawn)	2	-7	71*	-3	3	-3
Cc1ccc(S(=O)(=O)N2CCC(CN3C(=O)c4cccc5cccc(c45)C3=O)CC2)cc1	2	-9	95*	3	8	2
Cc1ccc(-c2nc(CSc3nc4ccccc4c(=O)n3CCO)cs2)cc1	1	-2	62*	-2	5	.
COc1ccc(C=C2C(=O)c3ccccc3C2=O)cc1O	5	-9	14	-1	3	-1
CCO[C@@H]1OC(C(=O)N2CCCCCCC2)=C[C@H](c2cn(C(C)=O)c3ccccc23)[C@H]1CCCO	2	-20	15	1	0	-2
Cc1ccc(SCc2[nH]nc3c2C(c2ccco2)C(C#N)=C(N)O3)cc1 (stereo not drawn)	4	-1	62*	1	7	0
CCN(CC#CCC1(O)c2ccccc2-c2ccccc21)C(C)C	2	-9	-5	0	6	-1
Cc1ncc([N+](=O)[O-])n1Cc1ccccc1	2	6	73*	-2	1	1
Cc1ccc(NC(=O)CSC2=C(C#N)C(c3ccco3)CC(=O)N2)cc1 (stereo not drawn)	3	-59	1	-4	3	-3
CCc1nc(N)nc(N)c1-c1ccc(Cl)cc1	3	-9	19	97*	97*	.
CCN(CC)c1ccc2cc(-c3nc4ccccc4[nH]3)c(=O)oc2c1	18	-185	37	-1	2	1
COc1ccc(C2=NN(C(C#N)c3ccc(OC)cc3)C(c3ccccc3)C2)cc1 (stereo not drawn)	15	-109	69*	-1	-2	0
CN1CCN(c2ccccc2NC(=O)c2ccc(-c3ccc(Cl)cc3Cl)o2)CC1	2	-7	99*	-5	2	.
CCOc1cc(N2CCOCC2)c(OCC)cc1NC(=O)CN1C(=O)C2C3C=CC(C3)C2C1=O (stereo not drawn)	5	5	-6	-6	0	-2

Assay outcomes from PubChem BioAssay.
